Assay results from ChEMBL document CHEMBL1135743 (J Med Chem, 2002).

Key:
Adenosine receptor A2a [1] = target: T1, Adenosine receptor A2a (Homo sapiens, UniProt P29274); assay: Ability to displace [3H]- ZM-241385 from CHO cell membrane expressing the human Adenosine A2A receptor at a concentration of 10 uM; assay type: cell membranes
[2] = target: T2, Adenosine receptor A1 (Homo sapiens) (UniProt P30542); assay: Ability to displace [3H]- DPCPX from CHO cell membrane expressing the human Adenosine A1 receptor at a concentration of 10 uM; assay type: cell membranes
T2 sequence (whole entry): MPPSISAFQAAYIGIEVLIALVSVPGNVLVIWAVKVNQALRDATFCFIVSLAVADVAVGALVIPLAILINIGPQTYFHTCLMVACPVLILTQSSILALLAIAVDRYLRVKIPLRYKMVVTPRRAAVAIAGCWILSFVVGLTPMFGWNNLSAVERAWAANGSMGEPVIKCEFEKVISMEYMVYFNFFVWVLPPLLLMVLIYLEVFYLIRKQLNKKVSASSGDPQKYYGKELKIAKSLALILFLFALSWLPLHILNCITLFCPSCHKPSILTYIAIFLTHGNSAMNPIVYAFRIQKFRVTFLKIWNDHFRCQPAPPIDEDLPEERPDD

[3] = target: T3, Adenosine receptor A3 (Homo sapiens) (UniProt P0DMS8); assay: Displacement of [125I]AB-MECA from HEK293 cell membrane expressing human Adenosine A3 receptor at 10 uM; assay type: cell membranes
T3 sequence (whole entry): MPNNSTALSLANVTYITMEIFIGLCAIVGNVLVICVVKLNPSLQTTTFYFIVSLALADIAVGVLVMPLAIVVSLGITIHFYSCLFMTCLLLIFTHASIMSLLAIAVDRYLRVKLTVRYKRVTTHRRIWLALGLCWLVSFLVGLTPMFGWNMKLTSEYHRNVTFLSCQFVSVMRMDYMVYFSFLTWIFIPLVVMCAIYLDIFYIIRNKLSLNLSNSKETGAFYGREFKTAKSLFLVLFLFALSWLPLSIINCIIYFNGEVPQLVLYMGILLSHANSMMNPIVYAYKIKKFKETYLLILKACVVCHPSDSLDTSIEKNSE

Adenosine receptor A3 = target: T4, Adenosine receptor A3 (Homo sapiens, UniProt P0DMS8); assay: Ability to displace [125I]- AB-MECA from HEK 293 cell membrane expressing the human Adenosine A3 receptor; assay type: cell membranes, HEK293
T4 sequence (P0DMS8 whole entry): T3 sequence (whole entry)

Adenosine receptor A2a [4] = target: T1, Adenosine receptor A2a; assay: Displacement of [3H]ZM-241,385 from CHO cell membrane expressing human Adenosine A2A receptor; assay type: cell membranes
Procedure, shortened: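 Membranes from CHO cells expressing human A2A, with adenosine deaminase 2 IU/mL added. Incubation used 2.0 nM (final) [3H]ZM241385 in 50 mM Tris/HCl pH 7.4 for 2 h at 25 °C. Nonspecific binding was set with 100 µM CPA. GF/B filtration, four ice-cold washes, scintillation counting. Ligands were dissolved in DMSO stocks.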

Adenosine receptor A1 = target: T5, Adenosine receptor A1 (Homo sapiens, UniProt P30542); assay: Displacement of [3H]DPCPX from CHO cell membrane expressing human Adenosine A1 receptor; assay type: cell membranes
T5 sequence (P30542 whole entry): T2 sequence (whole entry)

Adenosine receptor A2a [5] = target: T1, Adenosine receptor A2a; assay: Displace [3H]ZM-241385 from CHO cell membrane expressing human Adenosine A2A receptor at 10 uM; assay type: cell membranes
[6] = target: T2, Adenosine receptor A1 (Homo sapiens); assay: Displacement of [3H]DPCPX from CHO cell membrane expressing human Adenosine A1 receptor at 10 uM; assay type: cell membranes
[7] = target: T2, Adenosine receptor A1 (Homo sapiens); assay: Displacement of [3H]- DPCPX from CHO cell membrane expressing human Adenosine A1 receptor; assay type: cell membranes
Procedure, shortened: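 Membranes from CHO cells stably expressing human A1, resuspended in 50 mM Tris/HCl pH 7.4 with adenosine deaminase 2 IU/mL. Incubated with 1.6 nM (final) [3H]DPCPX in 50 mM Tris/HCl pH 7.4 for 1 h at 25 °C. Nonspecific binding was set with 10 µM CPA. Filtration over GF/B, three ice-cold washes, then liquid scintillation counting. Ligand stocks were in DMSO.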

T1 sequence (P29274 whole entry): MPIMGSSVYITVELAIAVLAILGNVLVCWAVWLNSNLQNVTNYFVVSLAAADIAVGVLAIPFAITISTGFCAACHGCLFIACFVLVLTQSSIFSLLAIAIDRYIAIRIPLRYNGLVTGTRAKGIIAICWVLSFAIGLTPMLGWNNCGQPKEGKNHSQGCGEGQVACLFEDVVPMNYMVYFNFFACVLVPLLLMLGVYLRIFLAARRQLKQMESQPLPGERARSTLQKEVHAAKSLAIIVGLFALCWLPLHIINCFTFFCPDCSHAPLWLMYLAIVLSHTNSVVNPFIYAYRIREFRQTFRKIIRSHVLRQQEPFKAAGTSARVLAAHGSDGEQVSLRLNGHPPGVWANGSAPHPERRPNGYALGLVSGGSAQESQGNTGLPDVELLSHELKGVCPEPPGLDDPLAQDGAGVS

Displacement (Adenosine receptor A2a [1]) [%]	Displacement [2] [%]	Ki (Adenosine receptor A3) [nM]	Ki (Adenosine receptor A2a [4]) [nM]	Ki (Adenosine receptor A1) [nM]	other results	SMILES
11	7	–	–	–	Displacement [3]: 6%	NCCCn1c(=O)c2c(nc3ccccn32)n(Cc2ccccc2)c1=O
0	11	200	–	–	–	O=c1[nH]c(=O)n(Cc2ccccc2)c2nc3cc(-c4ccccc4)ccn3c12
10	49	210	–	–	–	COc1ccn2c(c1)nc1c2c(=O)[nH]c(=O)n1Cc1ccccc1
8	25	–	–	–	–	CCCn1c(=O)c2c(nc3cc(-c4ccccc4)ccn32)n(Cc2ccccc2)c1=O
35	44	68	–	–	–	CCCn1c(=O)c2c(nc3ccccn32)n(Cc2cccc(C)c2)c1=O
–	–	–	119	–	–	CCCn1c(=O)c2c(nc3ccccn32)n(Cc2ccccc2)c1=O
16	25	213	–	–	–	COc1ccc(Cn2c(=O)c3c(nc4ccccn43)n(Cc3ccccc3)c2=O)cc1
40	–	6.3	–	28	–	CC(C)Cn1c(=O)c2c(nc3ccccn32)n(Cc2ccccc2)c1=O
–	–	5	161	42	–	C=CCn1c(=O)c2c(nc3ccccn32)n(Cc2ccccc2)c1=O
–	–	36	584	325	–	CCn1c(=O)c2c(nc3ccccn32)n(Cc2ccccc2)c1=O
–	40.9	4.2	242	–	–	O=c1c2c(nc3ccccn32)n(Cc2ccccc2)c(=O)n1CC1CC1
44	–	10	–	179	–	CCCn1c(=O)c2c(nc3cc(OC)ccn32)n(Cc2ccccc2)c1=O
23	53	555	–	–	–	CC(C)(C)c1ccn2c(c1)nc1c2c(=O)[nH]c(=O)n1Cc1ccccc1
40	–	8.3	–	83	–	CCCn1c(=O)c2c(nc3ccccn32)n(Cc2ccc(OC)cc2)c1=O
–	–	1130	–	–	Displacement (Adenosine receptor A2a [5]): 12%; Displacement [6]: 1%	COC(=O)/C=C/Cn1c(=O)c2c(nc3ccccn32)n(Cc2ccccc2)c1=O
–	–	3020	–	2100	Displacement (Adenosine receptor A2a [5]): 49%	CCCn1c(=O)c2c(nc3ccccn32)n(C)c1=O
–	–	950	385	1460	–	CCCn1c(=O)c2c(nc3cc(C(C)(C)C)ccn32)n(Cc2ccccc2)c1=O
–	20	77	25800	–	–	O=c1c2c(nc3ccccn32)n(Cc2ccccc2)c(=O)n1Cc1ccccc1
32	47	370	–	–	–	O=c1[nH]c(=O)n(Cc2ccccc2)c2nc3ccccn3c12
22	–	114	–	–	Displacement [7]: 21%	O=c1c2c(nc3ccccn32)n(Cc2ccccc2)c(=O)n1CC1CCCCC1
–	–	14	96	124	–	C#CCn1c(=O)c2c(nc3ccccn32)n(Cc2ccccc2)c1=O
